ChEMBL document CHEMBL1122296, “Plasmin-activated prodrugs for cancer chemotherapy. 2. Synthesis and biological activity of peptidyl derivatives of doxorubicin” (1983)

How the values were obtained:
Type in all cases: functional
Mus musculus [1] = assay: Median survival of treated/ control animals (%T/C) was determined by in vivo antitumor activity against the B16 melanoma cell line at a dose of 75 mg/kg administered intraperitoneally on day 5; conditions: route intraperitoneal
Summary of the method: (§1)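 Murine B16 melanoma implanted intraperitoneally in mice. Drug given intraperitoneally on days 5, 9 and 13 after implantation, with dose expressed as doxorubicin equivalents. Read-out is %T/C, the median survival of treated animals over that of untreated controls.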

Gallus gallus [2] = organism: Gallus gallus; assay: Inhibitory activity against the [3H]-thymidine incorporation into DNA of normal chicken embryo fibroblasts at 5 hr of treatment; conditions: read-out: ED50 (the source's name)
Gallus gallus [3] = organism: Gallus gallus; assay: Inhibitory activity against the [3H]thymidine incorporation into DNA of Rous Sarcoma virus transformed chicken embryo fibroblasts at 24 hr of treatment; conditions: read-out: ED50 (the source's name)
[4] = Selectivity index between the ED50 value for normal cells to that of transformed chicken embryo fibroblast cells at 24 hr of treatment
[5] = Degree of improvement in the selective cytotoxicity of the prodrug (drug 10) to that of the parent drug (drug 1) at 24 hr of treatment; Value is measured as 6.8 times
[6] = Degree of improvement in the selective cytotoxicity of the prodrug (drug 10) to that of the parent drug (drug 1) at 5 hr of treatment; Value is measured as 5.8 times
Gallus gallus [7] = organism: Gallus gallus; assay: Inhibitory activity against the [3H]thymidine incorporation into DNA of Rous Sarcoma virus transformed chicken embryo fibroblasts at 5 hr of treatment; conditions: read-out: ED50 (the source's name)
Mus musculus [8] = assay: Median survival of treated/ control animals (%T/C) was determined by in vivo antitumor activity against the B16 melanoma cell line at a dose of 30 mg/kg administered intraperitoneally on day 5; conditions: route intraperitoneal; summary of the method: as §1
Mus musculus [9] = assay: Median survival of treated/ control animals (%T/C) was determined by in vivo antitumor activity against the B16 melanoma cell line at a dose of 5 mg/kg administered intraperitoneally on day 5; conditions: route intraperitoneal; summary of the method: as §1
Mus musculus [10] = assay: Median survival of treated/ control animals (%T/C) was determined by in vivo antitumor activity against the B16 melanoma cell line at a dose of 60 mg/kg administered intraperitoneally on day 5; conditions: route intraperitoneal; summary of the method: as §1
Mus musculus [11] = assay: Median survival of treated/ control animals (%T/C) was determined by in vivo antitumor activity against the B16 melanoma cell line at a dose of 45 mg/kg administered intraperitoneally on day 5; conditions: route intraperitoneal; summary of the method: as §1
[12] = Selectivity index between the ED50 value for normal cells to that of transformed chicken embryo fibroblast cells at 5 hr of treatment
Gallus gallus [13] = organism: Gallus gallus; assay: Inhibitory activity against the [3H]thymidine incorporation into DNA of normal chicken embryo fibroblasts at 24 hr of treatment; conditions: read-out: ED50 (the source's name)
Mus musculus [14] = assay: Median survival of treated/ control animals (%T/C) was determined by in vivo antitumor activity against the B16 melanoma cell line at a dose of 15 mg/kg administered intraperitoneally on day 5; conditions: route intraperitoneal; summary of the method: as §1
Mus musculus [15] = assay: Median survival of treated/ control animals (%T/C) was determined by in vivo antitumor activity against the B16 melanoma cell line at a dose of 6 mg/kg administered intraperitoneally on day 5; conditions: route intraperitoneal; summary of the method: as §1
Mus musculus [16] = assay: Median survival of treated/ control animals (%T/C) was determined by in vivo antitumor activity against the B16 melanoma cell line at a dose of 3 mg/kg administered intraperitoneally on day 5; conditions: route intraperitoneal; summary of the method: as §1
Mus musculus [17] = assay: Median survival of treated/ control animals (%T/C) was determined by in vivo antitumor activity against the B16 melanoma cell line at a dose of 1 mg/kg administered intraperitoneally on day 5; conditions: route intraperitoneal; summary of the method: as §1
Mus musculus [18] = assay: Median survival of treated/ control animals (%T/C) was determined by in vivo antitumor activity against the B16 melanoma cell line at a dose of 12 mg/kg administered intraperitoneally on day 5; conditions: route intraperitoneal; summary of the method: as §1
Mus musculus [19] = assay: Median survival of treated/ control animals (%T/C) was determined by in vivo antitumor activity against the B16 melanoma cell line at a dose of 9 mg/kg administered intraperitoneally on day 5; conditions: route intraperitoneal; summary of the method: as §1

| SMILES | T/C (Mus musculus [1]) | EC50 (Gallus gallus [2]) | EC50 (Gallus gallus [3]) | Selectivity index [4] | Improvement [5] | Improvement [6] | EC50 (Gallus gallus [7]) | T/C (Mus musculus [8]) | T/C (Mus musculus [9]) | T/C (Mus musculus [10]) | T/C (Mus musculus [11]) | Selectivity index [12] | EC50 (Gallus gallus [13]) | T/C (Mus musculus [14]) | T/C (Mus musculus [15]) | T/C (Mus musculus [16]) | T/C (Mus musculus [17]) | T/C (Mus musculus [18]) | T/C (Mus musculus [19]) |
| --- | --- | --- | --- | --- | --- | --- | --- | --- | --- | --- | --- | --- | --- | --- | --- | --- | --- | --- | --- |
| COc1cccc2c1C(=O)c1c(O)c3c(c(O)c1C2=O)C[C@@](O)(C(=O)CO)C[C@@H]3OC1CC(NC(=O)[C@H](CCCCN)NC(=O)[C@H](CC(C)C)NC(=O)[C@H](N)C(C)C)C(O)C(C)O1 (stereo partly specified) | 121% | 54000 nM | 800 nM | 3.8 | 6.8 | 5.8 | 26000 nM | 97% | 105% | 113% | 105% | 2.1 | 3000 nM | 103% |  |  |  |  |  |
| COc1cccc2c1C(=O)c1c(O)c3c(c(O)c1C2=O)C[C@@](O)(C(=O)CO)C[C@@H]3OC1CC(NC(=O)[C@H](CCCCN)NC(=O)[C@H](CC(C)C)NC(=O)[C@@H](NC(=O)OC(C)(C)C)C(C)C)C(O)C(C)O1.Cl (stereo partly specified) |  |  |  |  |  |  |  | 110% | 105% | 100% |  |  |  | 100% |  |  |  |  |  |
| COc1cccc2c1C(=O)c1c(O)c3c(c(O)c1C2=O)C[C@@](O)(C(=O)CO)C[C@@H]3O[C@H]1C[C@H](N)[C@H](O)[C@H](C)O1 [DOXORUBICIN] |  | 900 nM | 180 nM | 0.56 | 6.8 | 5.8 | 2500 nM |  |  |  |  | 0.36 | 100 nM |  | 158% | 137% | 111% | 68% | 90% |
